Laboratory results: ChEMBL document CHEMBL1137534, “Synthesis and screening for acetylcholinesterase inhibitor activity of some novel 2-butyl-1,3-diaza-spiro[4,4]non-1-en-4-ones: derivatives of irbesartan key intermediate” (Bioorg Med Chem, 2007)

Assays:
Acetylcholinesterase [1] = target: T1, Acetylcholinesterase (Rattus norvegicus, UniProt P37136); experiment: Inhibition of Wistar rat brain AChE by Ellman colorimetric assay
T1 sequence (P37136 whole entry): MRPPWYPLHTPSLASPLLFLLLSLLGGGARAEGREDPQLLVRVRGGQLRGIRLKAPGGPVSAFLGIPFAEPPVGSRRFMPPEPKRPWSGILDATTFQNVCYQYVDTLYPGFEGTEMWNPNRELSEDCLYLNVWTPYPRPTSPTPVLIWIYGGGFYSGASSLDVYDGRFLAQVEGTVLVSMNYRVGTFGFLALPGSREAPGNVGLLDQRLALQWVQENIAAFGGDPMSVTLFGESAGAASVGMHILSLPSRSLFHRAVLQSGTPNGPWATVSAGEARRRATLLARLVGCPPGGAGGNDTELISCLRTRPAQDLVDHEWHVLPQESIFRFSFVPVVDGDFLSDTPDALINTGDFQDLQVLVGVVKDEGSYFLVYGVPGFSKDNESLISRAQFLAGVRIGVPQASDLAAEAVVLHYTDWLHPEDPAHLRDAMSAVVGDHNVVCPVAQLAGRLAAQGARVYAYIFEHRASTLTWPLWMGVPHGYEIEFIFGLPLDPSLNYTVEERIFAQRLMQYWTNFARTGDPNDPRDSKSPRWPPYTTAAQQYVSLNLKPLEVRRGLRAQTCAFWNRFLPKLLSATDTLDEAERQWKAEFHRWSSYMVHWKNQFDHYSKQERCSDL
Summary of the method: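 Rat brain homogenate as the enzyme source. Ellman method with DTNB and 1.0 mM acetylthiocholine at 37 °C. Enzyme, buffer, DTNB and inhibitor were preincubated 10 min before substrate was added. Absorbance at 412 nm was read every 1 min for 10 min. Inhibitor range was 0–200 nM. IC50 is the concentration giving 50% inhibition; duplicate means.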

Acetylcholinesterase [2] = target: Acetylcholinesterase (Homo sapiens, UniProt P22303); experiment: Inhibition of human serum AChE by Ellman colorimetric assay
Summary of the method: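 Crude AChE was the supernatant of fresh volunteer blood mixed with 3.8% trisodium citrate (9:1) and spun at 3000 rpm, 0 °C, 20 min. Ellman assay with DTNB and 1.0 mM acetylthiocholine at 37 °C, after 10 min preincubation with inhibitor. A412 was followed over 10 min. Inhibitor range was 0–200 nM. IC50 is the 50% inhibition point; duplicate means.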

Acetylcholinesterase [3] = target: Acetylcholinesterase (Electrophorus electricus, UniProt O42275); experiment: Inhibition of electric eel AChE by Ellman colorimetric assay
Summary of the method: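 Electric eel AChE stock was kept frozen in 0.1 M KH2PO4 (pH 8). Assay used phosphate buffer pH 8.0, DTNB and 1.0 mM acetylthiocholine at 37 °C, after 10 min enzyme–inhibitor preincubation. A412 was read at 1-min intervals for 10 min. Inhibitor range was 0–200 nM. IC50 was taken at 50% inhibition; duplicates, mean reported.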

Acetylcholinesterase (Homo sapiens, UniProt P22303), sequence (P22303 whole entry): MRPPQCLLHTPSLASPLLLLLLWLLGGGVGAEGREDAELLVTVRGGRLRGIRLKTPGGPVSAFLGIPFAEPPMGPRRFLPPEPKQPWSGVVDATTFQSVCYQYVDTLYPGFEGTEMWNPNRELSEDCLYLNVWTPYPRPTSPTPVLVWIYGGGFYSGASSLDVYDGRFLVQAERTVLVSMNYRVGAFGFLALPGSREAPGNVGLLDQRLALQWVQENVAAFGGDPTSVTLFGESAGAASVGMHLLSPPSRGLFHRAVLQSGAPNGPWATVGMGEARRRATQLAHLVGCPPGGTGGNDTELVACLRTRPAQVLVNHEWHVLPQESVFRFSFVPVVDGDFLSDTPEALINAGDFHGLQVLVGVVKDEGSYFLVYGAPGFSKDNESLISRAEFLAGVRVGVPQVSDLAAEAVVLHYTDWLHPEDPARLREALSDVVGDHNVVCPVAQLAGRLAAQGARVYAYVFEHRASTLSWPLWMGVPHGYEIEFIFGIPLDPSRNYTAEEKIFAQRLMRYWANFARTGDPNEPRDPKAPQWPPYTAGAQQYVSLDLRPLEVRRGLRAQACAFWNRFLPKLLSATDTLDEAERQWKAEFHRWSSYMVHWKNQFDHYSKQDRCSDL
Acetylcholinesterase (Electrophorus electricus, UniProt O42275), sequence (O42275 whole entry): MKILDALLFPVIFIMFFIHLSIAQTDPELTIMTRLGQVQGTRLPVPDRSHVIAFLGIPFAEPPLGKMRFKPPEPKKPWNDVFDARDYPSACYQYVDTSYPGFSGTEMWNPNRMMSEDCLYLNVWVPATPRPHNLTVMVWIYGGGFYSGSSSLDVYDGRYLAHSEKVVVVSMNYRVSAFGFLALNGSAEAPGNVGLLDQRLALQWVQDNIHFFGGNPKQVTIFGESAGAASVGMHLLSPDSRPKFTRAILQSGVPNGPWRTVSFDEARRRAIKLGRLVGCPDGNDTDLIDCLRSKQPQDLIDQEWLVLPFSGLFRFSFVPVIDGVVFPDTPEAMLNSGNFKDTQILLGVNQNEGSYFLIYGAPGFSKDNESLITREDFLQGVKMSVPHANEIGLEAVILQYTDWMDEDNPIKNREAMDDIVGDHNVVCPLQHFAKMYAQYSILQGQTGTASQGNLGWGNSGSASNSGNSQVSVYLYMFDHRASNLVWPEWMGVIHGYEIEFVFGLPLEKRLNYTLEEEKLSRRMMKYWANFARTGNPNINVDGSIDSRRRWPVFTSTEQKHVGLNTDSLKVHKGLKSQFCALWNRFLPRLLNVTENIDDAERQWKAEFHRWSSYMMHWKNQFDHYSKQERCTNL

Row | SMILES | IC50 (Acetylcholinesterase [1]) [nM] | IC50 (Acetylcholinesterase [2]) [nM] | IC50 (Acetylcholinesterase [3]) [nM]
1 | CCCCC1=NC2(CCCC2)C(=O)N1Cc1ccc(-c2ccccc2C(=O)OC(C)(C)C)cc1 | 271 | 269 | 277
2 | CCCCC1=NC2(CCCC2)C(=O)N1Cc1ccc([N+](=O)[O-])cc1 | 134 | 135 | 149
3 | CCCCC1=NC2(CCCC2)C(=O)N1CCN1C(=O)c2ccccc2C1=O | 234 | 231 | 250
4 | CCCCC1=NC2(CCCC2)C(=O)N1Cc1cc2c(cc1C)OCO2 | 216 | 232 | 212
5 | CCCCC1=NC2(CCCC2)C(=O)N1Cc1ccc(-c2ccccc2C(=O)OC)cc1 | 243 | 241 | 236
6 | CCCCC1=NC2(CCCC2)C(=O)N1Cc1ccc(-c2ccccc2C#N)cc1 | 90 | 82.5 | 90
7 | CCCCC1=NC2(CCCC2)C(=O)N1Cc1ccc(Br)cc1 | 70 | 70 | 67.5
8 | CCCCC1=NC2(CCCC2)C(=O)N1Cc1cc(OC)c(OC)cc1Br | 77.5 | 82.5 | 80
9 | CCCCC1=NC2(CCCC2)C(=O)N1CC(=O)c1ccc(Cl)cc1 | 280 | 286 | 280
10 | CN(C)C(=O)Oc1cccc([N+](C)(C)C)c1 [NEOSTIGMINE BROMIDE] | 35 |  | 47.5
